Results published in ChEMBL document CHEMBL1154279, “Cytotoxic compounds from the stems of Cinnamomum tenuifolium” (J Nat Prod, 2009).

Columns and labels:
LNCaP = experiment: Cytotoxicity against human LNCAP cells after 72 hrs by XTT assay; format: functional, cell-based; conditions: 24 h, in the assay text read “after 24 hrs” for “after 72 hrs”
Procedure, shortened: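 Prostate cancer cells in RPMI-1640 with 10% FBS, 37 °C, 5% CO2, grown to 70–80% confluence and treated at 0.1–100 µM for 24, 48 and 72 h. XTT labeling for 4 h at 37 °C, absorbance 450 nm (reference 650 nm) against control wells. IC50 derived from the mean of eight wells; taxol and cisplatin served as positive controls.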

DU-145 = experiment: Cytotoxicity against human DU145 cells after 72 hrs by XTT assay; format: functional, cell-based; conditions: DU-145, 24 h, in the assay text read “after 24 hrs” for “after 72 hrs”

| SMILES | IC50 (LNCaP) [µM] | IC50 (DU-145) [µM] |
| --- | --- | --- |
| CC(=O)O[C@H]1C(=O)[C@@]2(C)[C@H]([C@H](OC(=O)c3ccccc3)[C@]3(O)C[C@H](OC(=O)[C@H](O)[C@@H](NC(=O)c4ccccc4)c4ccccc4)C(C)=C1C3(C)C)[C@]1(OC(C)=O)CO[C@@H]1C[C@@H]2O [PACLITAXEL] | 6.32 |  |
| CC(C)C1=CC(=O)[C@]2(C)O[C@@]1(O)[C@@H]1[C@H](C)CC[C@@H]12 [ALPINENONE] | 67.1 | 267 |
